Assay outcomes as filed in PubChem.
Compounds with a hit are over-represented: about 2% of the library has one in this group of screens.
DENV2 CPE rescue – protects cells from dengue virus 2 cytopathic effect | AID 651640 | DENV2-infected cells, cytopathic effect rescue, plate reader | CPE inhibition, % at 9.99 µM | 350,000 compounds, 1.7% hits; in the data active means CPE inhibition above about 20%, passing the limit was not always enough; inconclusive means no clear call, values can overlap the other calls; tested in BHK-21 cells;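 further: 0% = median of neutral control wells and 100% = median of positive control wells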
XiGFP reactiv – X-chromosome reactivation activator | XiGFP mouse fibroblasts, % GFP-positive cells imaging, 3 d; cells co-treated with 5-aza-dC sensitizer; scaled so ellipticine positive control = 100% | activation, % at 7.58 µM | 360,000 compounds, 0.055% hits;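 active means mean normalized replicate activation at least 10% and every replicate at or above 10%; inconclusive means only one of the two criteria met; inactive means mean below 10% and not all replicates reach 10%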;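 further: 0% = median of on-plate neutral control wells and 100% = ellipticine 6 µM median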
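System: XiGFP fibroblasts, SV40-immortalized. Medium: DMEM plus 5-aza-dC sensitizer. Doses: single point. Timing: 3 d treatment, 15 min room-temperature fixation. Control set: ellipticine 6 µM.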
Casp6 inh – inhibitors of human caspase-6 | P55212 | purified caspase-6, Z-VEID-R110 cleavage fluorescence | inhibition, % at 12.5 µM | 350,000 compounds, 0.53% hits | AID 686996;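 active means mean inhibition across replicates at least about 35%, with every replicate also reaching that limit, limit read from the data; inconclusive means only one of the two criteria met; inactive means neither criterion met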;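 further: 0% = median of neutral control wells and 100% = no fluorescence left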
Target sequence (P55212 24-179 limits assumed): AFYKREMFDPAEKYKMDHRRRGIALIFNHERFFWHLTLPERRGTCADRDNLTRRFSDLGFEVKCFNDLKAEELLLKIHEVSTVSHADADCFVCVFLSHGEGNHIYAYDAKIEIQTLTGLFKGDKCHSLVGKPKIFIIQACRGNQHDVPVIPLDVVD
Target sequence (P55212 194-293 limits assumed): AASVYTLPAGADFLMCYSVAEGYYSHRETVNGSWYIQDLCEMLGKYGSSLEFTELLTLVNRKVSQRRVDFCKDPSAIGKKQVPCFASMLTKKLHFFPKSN
FN deposit inh – fibronectin deposition inhibition; AH1F fibroblasts, Alexa488-fibronectin deposition fluorescence, overnight; 350,000 compounds, 0.086% hits; inhibition, % at 12.6 µM;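 active means mean inhibition across replicates of 30% or more, regardless of how many single replicates reach that level; inconclusive means mean under 30% yet at least half of replicates reach 30%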;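 further: positive control wells lacked labelled fibronectin entirely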
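Material: AH1F fibroblast monolayer depositing Alexa488-labelled fibronectin into matrix / Amount: 10000 AH1F cells per well / Signal: fluorescence 485/525 nm / Medium: DMEM, 2% serum / Compound: single dose, pinned / Incubation: 1 h cell adhesion before compound, then overnight fibronectin incubation / Reagent: Alexa488-FN, 24 nM final / Read-out: inhibition of fibronectin deposition signal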
CaV13 ICDI inh – Primary screen for inhibitors of IQ motif and Ca2+-dependent inactivation inhibitor domain binding in CACNA1D, Förster resonance energy transfer in living cells, …; 340,000 compounds, 0.098% hits; AID 743397; inhibition, % at 12.3 µM; HEK cells, CFP/YFP FRET ICDI-IQ, plate reader, 10 min; percent FRET-ratio fall versus neutral wells;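 active means mean replicate inhibition of at least 30% and at least 1% of replicates passing that level; inconclusive means only one of the two criteria is met; inactive means neither criterion is met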;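 further: 0% = median of the neutral control wells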
Active calls of the source: *; ? = inconclusive; . = no result shown; + = active, no number; ! = not active in a repeat.

SMILES	DENV2 CPE rescue	XiGFP reactiv	Casp6 inh	FN deposit inh	CaV13 ICDI inh
CS(=O)(=O)Nc1ccc2c(c1)[C@@H]1C[C@H](CC(=O)NCc3ccc(Oc4ccccc4)cc3)O[C@@H](CO)[C@@H]1O2	0	0	3	-12	.
O=c1ccn(C2CC(O)C(COC(c3ccccc3)(c3ccccc3)c3ccccc3)O2)c(=O)[nH]1 (stereo not drawn)	47*	.	-1	.	.
O=C(NC1CCC1)[C@H]1[C@H](CO)[C@H]2Cn3c(ccc(-c4cccc(F)c4)c3=O)[C@@H]1N2Cc1cocn1	0	0	1	11	.
C[C@@H]1CCCCO[C@@H](CN(C)C(=O)c2ccccc2)[C@H](C)CN([C@@H](C)CO)C(=O)c2cc(NC(=O)Nc3ccc(C(F)(F)F)cc3)ccc2O1	4	1	-2	.	.
CCOc1ccccc1NC(=O)c1nc(S(=O)(=O)Cc2ccccc2)ncc1Cl	-5	2	0	3	-17
CCCn1c(SCC(=O)N2c3ccccc3Sc3ccccc32)nc2c1c(=O)n(C)c(=O)n2C	.	.	.	+	-5
O=C1CC(c2ccccc2)Oc2cc(O)cc(O)c21 (stereo not drawn)	70*	.	5	.	.
COc1ccccc1C(=O)Nc1ccc2c(c1)C(=O)N(C)C[C@@H](OC)[C@H](C)CN(C)[C@@H](C)CO2	47*	0	-2	6	.
C[C@@H]1CN([C@@H](C)CO)C(=O)Cc2cc(NC(=O)CCCN(C)C)ccc2O[C@@H]1CN(C)S(=O)(=O)c1ccccc1	.	-1	.	0	.
COc1ccccc1C#Cc1ccc2c(c1)O[C@H](CN(C)C(C)=O)[C@@H](C)CN([C@H](C)CO)S2(=O)=O	6	1	3	21	.
CC1(C)C(=O)Nc2ccccc2N1C(=O)COC(=O)c1ccc([N+](=O)[O-])o1	-2	0	47*	1	-5
O=C1CN(S(=O)(=O)c2cc(Br)ccc2Br)CCN1	-9	0	3	-5	-16
CCCN(C)C[C@H]1Oc2cc(C3=CCCC3)ccc2S(=O)(=O)N([C@H](C)CO)C[C@@H]1C	.	0	.	.	.
C[C@H](CO)N1C[C@H](C)[C@H](CN(C)Cc2ccc(-c3ccccc3)cc2)Oc2ccc(NC(=O)CCCCCC(=O)Nc3ccccc3N)cc2C1=O	32*	0	2	.	.
COc1cccc(S(=O)(=O)N2C[C@@H]3N[C@H](C2)C3c2ccc(-c3ccccc3OC)cc2)c1 (stereo partly drawn)	-5	0	2	0	.
C[C@H](CO)N1C[C@H](C)[C@@H](CN(C)Cc2ccc3c(c2)OCO3)Oc2c(NC(=O)CCC(F)(F)F)cccc2C1=O	.	0	.	.	.
CN1N=C(C(C)(C)C)CSC1=Nc1ccccc1	-1	0	37*	-1	-5
C(/C=C/c1ccccn1)=C\c1ccccc1	6	0	-4	-2	-4
Cc1ccc(C)c(NC(=S)N2CCC(C(=O)c3ccc(F)cc3)CC2)c1	21*	0	1	-4	-13
COc1ccc(NC(=O)Nc2cccc3c2O[C@H](CN(C)C(=O)Nc2ccc(OC)cc2)[C@@H](C)CN([C@@H](C)CO)C3=O)cc1	144*	0	-3	.	.
COc1ccccc1CNC(=O)C1CCN(S(=O)(=O)c2ccc3nc4c(c(C(=O)O)c3c2)CCCC4)CC1	0	0	50*	6	-3
COCC(=O)N1CC[C@@H]2[C@H](CO)Nc3ccc(C#Cc4ccc(OC)cc4)cc3[C@@H]21	8	0	-5	8	.
CCOC(=O)CC[C@H](NC(=O)Cn1cnc2c(OCc3ccccc3)ncnc21)C(=O)OCC	27*	0	-1	5	-11
CCCC(=O)Nc1ccc2c(c1)OC[C@@H](C)N(C(=O)c1ccccn1)C[C@H](C)[C@H](OC)CN(C)C2=O	-5	0	0	9	.
COCC(=O)N1[C@@H]2CN(C(=O)c3ccncc3)c3ccccc3[C@@H]2[C@@H]1CO	.	0	.	.	.
SMILES	DENV2 CPE rescue	XiGFP reactiv	Casp6 inh	FN deposit inh	CaV13 ICDI inh
Cc1ccc(S(=O)(=O)N(C)C[C@@H]2OCCCC[C@@H](C)Oc3ccc(NC(=O)CCCN(C)C)cc3C(=O)N([C@H](C)CO)C[C@@H]2C)cc1	-3	0	-3	-6	.
O=C(NCc1ccc(F)cc1)C1CCCN1C(=O)Nc1cccc(F)c1 (stereo not drawn)	-2	0	-2	8	64*
COc1cccc(NC(=O)N2C[C@H](O)COC[C@H]3O[C@@H](CC(=O)NCc4ccccc4F)CC[C@@H]32)c1	0	0	-1	-2	.
N#Cc1ccc(-c2ccc3c(c2)[C@@H]2[C@@H](CCN2C(=O)C2CCCC2)[C@H](CO)N3)cc1	2	0	0	15	.
Cc1c(C(N)=O)sc(N)c1C(=O)OC(C)C	.	.	.	14	-5
CN(C)C(=O)c1cccc(-c2ccc(C3[C@H]4CNC[C@@H]3N4Cc3cc(F)ccc3F)cc2)c1 (stereo partly drawn)	82*!	0	-11	-9	.
O=C(c1ccccc1)c1ccc(O)c(O)c1O	11	.	73*	.	.
COc1ccc(C2C3=C(CCCC3=O)N(CC(=O)O)C3=C2C(=O)CCC3)cc1Cl	7	0	17	0	+
O=C(NNC(=O)c1ccccc1F)c1ccco1	-1	0	-2	5	-4
CC(=O)Nc1sc(N/N=C/c2ccc(O)cc2)nc1-c1ccc(C)cc1	-3	0	2	-5	-6
Cc1ccc(-c2nn(C)c(=O)c3ccccc23)cc1S(=O)(=O)NCCN(C)C	?	0	5	4	-2
O=C(NCCCN1CCCC1=O)c1cc(-c2ccc(F)cc2)nc2ccccc12	0	2	-5	.	-7
COc1cccc(S(=O)(=O)N(C)C[C@H]2Oc3cc(C4=CCCC4)ccc3S(=O)(=O)N([C@H](C)CO)C[C@@H]2C)c1	38*	0	-4	2	.
COc1ccc(Cl)cc1NC(=O)CN(C)C(=O)C1COc2ccccc2O1 (stereo not drawn)	73*	0	3	2	-13
C/C=C/c1ccc([C@@H]2[C@@H](CO)N(C(=O)c3cnccn3)C23CN(C(=O)C2CC2)C3)cc1	-7	0	3	-3	.
CC(C)C[C@@H]1NC(=O)[C@H]2C[C@@H](C(=O)NCCCCCNC(=O)CS)[C@@H](c3cccc(OCCO)c3)N2C1=O	21*	.	-2	.	.
